Data published in the EternaBench riboswitch data.

Tested on: MS2 coat protein
Assay: apparent Kd, MS2 coat protein; higher = weaker binding; RNA-MaP array; FMN 200 µM where present
How it was run: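 The titrant was SNAP-549-labelled MS2 coat protein, run from 0.7 or 1.5 nM in doubling steps to 3 µM. It was applied to designs transcribed by stalled E. coli RNA polymerase on Illumina sequencing-chip clusters, without ligand first and then with constant ligand, in 100 mM Tris-HCl pH 7.5, 80 mM KCl, 4 mM MgCl2, BSA, DTT, yeast tRNA and Tween-20. The apparent Kd is the median of filtered per-cluster binding-curve fits, with green signal normalised to red-channel RNA signal and control-cluster median Fmax.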

[1] = designed as: ON switch for flavin mononucleotide, no ligand
[2] = ligand present: flavin mononucleotide, designed as: ON switch for flavin mononucleotide
[3] = designed as: OFF switch for flavin mononucleotide, no ligand
[4] = ligand present: flavin mononucleotide, designed as: OFF switch for flavin mononucleotide

| Sequence | apparent Kd [1] [nM] | apparent Kd [2] [nM] | apparent Kd [3] [nM] | apparent Kd [4] [nM] |
| --- | --- | --- | --- | --- |
| ACAUAAAUUCGAGGAUAUCGGUGAAAUAAUUUACGAGAAGGCGAUAAUAGUUAUAAACUUAUAGACAUGAGGAUCACCCAUGUA | 31.6 | 32.4 |  |  |
| CGUUGUGAAGAGGAUAUCCAACAAAGUUGUCAAGGAGAAGGCUUCACAUGAGGAUCACCCAUGUUAUGCCUUAU |  |  | 18.2 | 80.2 |
| GCAGCGCCUGACAUGAGGAUCACCCAUGUUCCAUUGUUGAGUCAGGAUAUAGUCUAGAAACUAGACUAGAAGGGAUAUGCUGCU | 70.2 | 50.8 |  |  |
| CGCACGAGGCAAGGAUAUGCUGACAUGAGGAUCACCCAUGUGAGCAUGGGUCUGGUACGGGAUCAGCAGAAGGUGCACCGAGGU |  |  | 18.5 | 18.8 |
| CAGUCUACAGGAUAUACAUGAGGAUCACCCAUGUGUAUCAACCUUCUGUAAUCCUCAUGUAGAAGGGUAGACUG |  |  | 16.3 | 13.7 |
| UGAACUUCAGAGAAGGUCGAAUCGCAACGGUUCGAAGGAUAUCUGGAAACAUGAGGAUCACCCAUGUAACCGGGUGGAUGUCCU |  |  | 56.8 | 246 |
| AUCAGCUCGUCAGGAUAUACGUCACUGCGUCCGCAGUGUGGUAAGAUCACAUGAGGAUCACCCAUGUAGAAGGGACGAGCUGAU |  |  | 13.8 | 264 |
| CAGCGAAAGCUGAAUCUGUAGAGAGAGGAUAUACGAGGCGAAAUCCAUACAUGAGGAUCACCCAUGUAGAAGGCUCUCUACAGU |  |  | 155 | 363 |
| AAUAUGUGAGGAUAUCAGGUGUGCUAGCGUACUGGUACAUCUGAGAAGGCACAUGAGGAUCACCCAUGUAUCUU |  |  | 24.4 | 87.4 |
| UGGUACAUGGGAGGAUAUGGGUUGAUAACAUGAGGAUCACCCAUGUUAAAUAUGCCGAGAGGCAACUAGAAGGCCCAUGUACCU | 482 | 38.2 |  |  |
| GCUCGAUGCGCUGAGCACAUGAGGAUCACCCAUGUAAAUGGUCAGGAUAUUUACGUGCUUUAUGUAGAGAAGGGACUAUCGAGC | 630 | 59.4 |  |  |
| CCUCCGUAUGAGGAUAUCGUCCAGGAAACUGGACGAGAAGGCAUGACAUGAGGAUCACCCAUGUUAACGUGAUG |  |  | 19.8 | 52.1 |
| GCUGCAUAGGCAGGAUAUGCAAUAAUUUAAAUAAAAUAUAAUAAAUUAACAUGAGGAUCACCCAUGUAGAAGGGCCUGUGCAGU |  |  | 19.8 | 19.2 |
| UUUAAACAUGAGGAUCACCCAUGUUUUUUUAUGGGAGGAUAUCUAAGUUAAUUAUAUUAAGGAGAAGGCCUAUUUU | 146 | 26.7 |  |  |
| CCCGUGUUAGGAUAUACGGCACACCCACAAACGGGUAUAUAGUAGAAGGAACAUGAGGAUCACCCAUGUAAAAC |  |  | 20.2 | 46.5 |
| CCCUCACAUGAGGAUCACCCAUGUCAGGAUAUCUAGUCAGACAGUGUAGCACUGCUGAAGAGAAGGGACGUAAA |  |  | 16.9 | 19.4 |
| AAAGAGUCAGGAUAUUCGUAUAGAGUAGCGCGACUCUAUACGAAGAAGGGACAUGAGGAUCACCCAUGUAAAAA |  |  | 28.1 | 45.6 |
| GUCGUGUGAGGAUAUGGUUCGUCGCAGUGGCGGUCGGCGACCUAGAAGGCACAUGAGGAUCACCCAUGUAUGUG |  |  | 122 | 84 |
| ACAUGAUCAGGAUAUACAUGAGGAUCACCCAUGUAAAUAAAAAAAAAACUUUCUUUAUGUAGAAGGGAUCUUGU |  |  | 21 | 30.1 |
| AACCCUACUGAGGAUAUGAAACGGCUAGACGCAUCAGAAGGCAGUACAUGAGGAUCACCCAUGUACCUCCGGGC |  |  | 13.3 | 20.9 |
| GCGUUAUUGUAGAAGGUACAUGAAUAUAUUUAAUACCUCAAGUAACAUGAGGAUCACCCAUGUAGUAAGGAUAUACAUAUACGC | 69.4 | 52.4 |  |  |

| Sequence | apparent Kd [1] [nM] | apparent Kd [2] [nM] | apparent Kd [3] [nM] | apparent Kd [4] [nM] |
| --- | --- | --- | --- | --- |
| UUUAUUAGUUAGAAGGCUUGAUGAAUUACAAUGGACAUGAGGAUCACCCAUGUGUAUUCAUGUCAAGAGGAUAUAGUCAUAUAU | 39.1 | 17.7 |  |  |
| UGUUGUGAACAGAACAUGAGGAUCACCCAUGUGCACUCGUGUAAGGAUAUACAAUCGUAUGGAAAGUAGAAGGUACUAAUUAUG |  | 120 |  |  |
| UGGACCGAGCUGUCGGUUGACUCGAAGGAUAUGACAUGAGGAUCACCCAUGUGGGAUCUAAAUUGUCAGAAGGUUGGUUCUGGG |  |  | 641 | 276 |
| AAAAAAAAAUCUCAGGAUAUAGAUUAUAGAACAUGAGGAUCACCCAUGUAGUGAAAGAAGAAAAACUAGAAGGGAGGAAAAAAAAA | 100 | 66.6 |  |  |
| UCUACAUAAAUUCAUCAAUACAGAAAGGAUAUGAAAUACAUGAGGAUCACCCAUGUUCAUGGGAAUUAGAAGGUUCAAUUAGCC |  |  | 133 | 84.6 |
| AACAUGCUAGGAUAUACAAGACAAAUUGGGCAUCCGCAUGGACAUGAGGAUCACCCAUGUAGAAGGAGUAUAAA |  |  | 167 | 278 |
| AAUUCACAUGAGGAUCACCCAUGUGAGGAUAUGGUUUCGCUGGCCGUAGCCAGUGGAACCAGAAGGCGCGUGAU |  |  | 56.5 | 65.2 |
| UUGUGCUGAGAGAAGGUUCAAACUACAUAUUGCGCACAUGAGGAUCACCCAUGUUGGUGAAUAAGAAAGGAUAUUUUACUGUAU |  |  | 244 | 184 |
| CCUGAGUCAGGAUAUUGUACCAGUCUAAAACCAGACUGACCCAAGAAGGGACAUGAGGAUCACCCAUGUGAAAA |  |  | 30.2 | 25.5 |
| AAAUAAAACGAUCGGCGAUCCAUACAUGAGGAUCACCCAUGUAGAAGGCACUCUACAAAGUAGAGUGAGGAUAUACGAGAUCGA |  |  | 7.13 | 95.5 |
| AAAAAGUCAGGAUAUAUCAAAAAAAAAGAAAAAAAAAAAAGAUAGAAGGGACAUGAGGAUCACCCAUGUAAAAA |  |  | 50.9 | 42.1 |
| ACAAGAUCAGGAUAUACAUGAGGAUCACCCAUGUAUUUCAAAAAAAAACUUUCUUUAUGUAGAAGGGAUCUUGU |  |  | 14.7 | 13.5 |
| GUAGCAUACCGAGGAUAUUCAUACAGGAAACAGACAUGAGGAUCACCCAUGUGGCGAAAGCCUUGGGAGAAGGCGGAAUGCUAC | 146 | 22.7 |  |  |
| AAAACAUGAGGAUCACCCAUGUUUAGAUCGGUCGAUUGAGGUGAGGAUAUACUAAGUUAAGGCUGGUAGAAGGCACUGGGUACA | 62 | 43.6 |  |  |
| GUAGCAUACCGAGGAUAUUCACAUAAUAAAUAAACAUGAGGAUCACCCAUGUGGCGAAAGCCUAGGGAGAAGGCGGAAUGCUAC | 76 | 18.7 |  |  |
| ACGCCUCCUGUCAGGAUAUGCAUCGGGCUUCCGCAGCAGAAGGGACAUGAGGAUCACCCAUGUCAAAUAAAAUC |  |  | 17.6 | 58.3 |
| AGAUCGACUGUGAGGAUAUUGACCGGACGACCCAUCGAGAAGGCACAUGAGGAUCACCCAUGUGAGUCGGUUUA |  |  | 15.5 | 17 |
| UUUAAAGGCACAUGAGGAUCACCCAUGUCCGGUACUAACAGACAGGAUAUGCAAGAUCCACUCAUGCAGAAGGGUCUGGCUUUU | 463 | 79.7 |  |  |
| GCAAACACAUGAGGAUCACCCAUGUGGAAAGAGCAAUUAGGCUAGGAUAUUCAUGUCGUUUGCAAGAAGAAGGAGCCAUAGUGG | 560 | 157 |  |  |
| CUUUUGUGAGGAUAUCAGUAGUAGAACAAUAGUACUACUACUGAGAAGGCACAUGAGGAUCACCCAUGUUCCUC |  |  | 62.5 | 455 |
| CUGUGACGGUGCGCAAGUGGACGUAGAAGGCUCACAUGAGGAUCACCCAUGUGGGCCUGCGAGUGAGAGGAUAUACGUUCGUGC |  |  | 5.28 | 5.56 |
